Bioassay records as filed in PubChem BioAssay.
Rows were chosen to be rich in hits. Some 1.4% of all compounds tested hit in one or more screens of this group.
CAL PDZ FP-1 = inhibitors of human CAL PDZ peptide binding. actives 0.92% (n = 300,000). Q9HD26. AID 602252. purified CAL PDZ, TMR-peptide fluorescence polarization, 1 h. inhibition, % at 24.9 µM;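 active = mean inhibition of at least 30% with at least half of replicates also reaching 30%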;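 also: 0% = DMSO neutral control and 100% = excess unlabeled competitor peptide PRC23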
CAL PDZ FP-2 = inhibitors of human CAL PDZ peptide binding; actives 0.02% (n = 330,000); inhibition, % at 20 µM; Q9HD26; purified CAL PDZ, TMR-peptide fluorescence polarization, 1 h;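 active = highest replicate inhibition of at least 40%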;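 also: plate controls were DMSO neutral control wells for no effect and unlabeled competitor peptide control wells for full effect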
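Material – purified CerCALP PDZ construct · Detection – FP readout, S and P plane fluorescence · Measure – percent inhibition from loss of millipolarization · Controls – unlabelled peptide for full inhibition, DMSO wells as neutral · Probe or stimulus – TMR-labelled reporter peptide T*-PRC34 bound in PDZ groove · Times – 1 h at RT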
Tb MetRS inh = Trypanosoma brucei MetRS inhibition; AID 624268; actives 0.4% (n = 360,000); purified T. brucei MetRS, ATP depletion, Kinase-Glo luminescence; inhibition, % at 11.9 µM;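 active = inhibition above a per-plate cutoff of the control wells' mean inhibition plus 3 SD, cut at about 5.5% in these data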;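 also: 0% = DMSO wells median and 100% = median of wells with control inhibitor compound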
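Test system: purified T. brucei MetRS enzyme. Also added: ATP, methionine and E. coli bulk tRNA substrates. Compound: 11.9 µM single point. Schedule: 15 min enzyme-compound preincubation, 2 h reaction, 10 min detection, 25 °C. Signal: luciferase luminescence of residual ATP, Kinase-Glo. Evaluation: percent inhibition versus plate control medians. Controls: DMSO wells, low control.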
DYRK1A inh = inhibitors of rat Dyrk1A kinase; Q63470; ADP-Glo luminescence, NFATc1 peptide; inhibition, % at 12.5 µM; actives 0.43% (n = 310,000); in the data active = inhibition above about 50%;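 also: plate controls were vehicle with enzyme for no effect and no enzyme for full effect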
PvdQ acylase = P. aeruginosa PvdQ acylase inhibition; actives 0.063% (n = 340,000); inhibition, % at 10 µM; purified PvdQ acylase, fluorescence plate reader; AID 488965; in the data active = inhibition above about 30%, passing the limit was not always enough;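 also: 0% = vehicle neutral wells and 100% = reference inhibitor wells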
CDK5 inh = blocks human CDK5/p35 kinase activity | Recombinant CDK5/p35, ADP-Glo luminescence, 60 min | Q00535+Q15078 | AID 488839 | actives 0.01% (n = 330,000) | inhibition, % at 10 µM;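 active = highest replicate inhibition of at least 50% and at least 75% of replicates reaching 50%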;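 also: plate controls were DMSO neutral control for no effect and GW8510 at 10 µM for full effect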
Target sequence (Q00535 whole entry, looked up): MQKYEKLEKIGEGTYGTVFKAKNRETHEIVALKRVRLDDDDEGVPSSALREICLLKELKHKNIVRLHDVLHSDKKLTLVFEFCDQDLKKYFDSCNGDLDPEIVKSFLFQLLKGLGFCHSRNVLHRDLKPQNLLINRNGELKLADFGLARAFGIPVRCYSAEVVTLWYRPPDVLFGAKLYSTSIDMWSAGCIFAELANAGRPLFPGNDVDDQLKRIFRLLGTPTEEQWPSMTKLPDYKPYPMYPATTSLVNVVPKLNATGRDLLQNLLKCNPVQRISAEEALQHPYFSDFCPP
Target sequence (Q15078 whole entry, looked up): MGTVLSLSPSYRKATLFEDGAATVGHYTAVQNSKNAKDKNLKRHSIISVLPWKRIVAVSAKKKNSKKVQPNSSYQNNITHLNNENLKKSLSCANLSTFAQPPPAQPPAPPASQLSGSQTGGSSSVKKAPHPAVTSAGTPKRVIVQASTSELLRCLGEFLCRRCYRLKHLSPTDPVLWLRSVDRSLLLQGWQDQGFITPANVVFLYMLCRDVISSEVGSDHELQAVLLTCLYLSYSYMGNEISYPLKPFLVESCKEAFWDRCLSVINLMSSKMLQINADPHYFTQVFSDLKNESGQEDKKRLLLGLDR
TbMetRS confirm = Trypanosoma brucei MetRS inhibition confirmed | shares compounds with Tb MetRS inh | T. brucei MetRS enzyme, luminescence (ATP depletion) | inhibition, % at 11.9 µM | actives 93% (n = 1,400) | AID 624412; in the data active = inhibition above about 7%
Jurkat cytotox = counter-screen for T. brucei MetRS inhibitors: Jurkat cell cytotoxicity; inhibition, % at 8.3 µM; AID 624413; shares compounds with Tb MetRS inh; Jurkat cells viability, ATP luminescence; actives 12% (n = 1,400); in the data active = inhibition above about 15%;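 also: 0% = vehicle and 100% = reference inhibitor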
Tb MetRS inh FP = orthogonal test for Trypanosoma brucei MetRS inhibitors; purified T. brucei MetRS, fluorescence polarization; shares compounds with Tb MetRS inh; inhibition, % at 11.9 µM; actives 44% (n = 1,400); in the data active = inhibition above about 17%;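 also: 0% = vehicle wells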
* hit, by the source's call; . = no result shown; ! = a repeat was not active.

SMILES	CAL PDZ FP-1	CAL PDZ FP-2	Tb MetRS inh	DYRK1A inh	PvdQ acylase	CDK5 inh	TbMetRS confirm	Jurkat cytotox	Tb MetRS inh FP
COc1ccc2c(CC(=O)OCC(=O)Nc3ccc4c(c3)OCO4)coc2c1	-2	0	10.0*	10	-15	-2	15*	-7	8
O=C(NC1CCCCC1)N1CCC(c2nc3ccccc3[nH]2)CC1	-5	-1	1	-13	-17	-5	.	.	.
COc1cccc(C2c3[nH]c4ccccc4c3C[C@H]3C(=O)N(CCCCCO)CC(=O)N23)c1 (stereo partly specified)	1	-3	10.0*	0	-6	0	21*	10	1
COCOCCn1cc(CN2CCS(=O)(=O)N(Cc3ccc(-c4ccncc4)cc3)C(CC(C)C)C2=O)nn1 (stereo unspecified)	.	.	-1	.	.	.	.	.	.
c1cc(-c2ccc(N3CCOCC3)cc2)n2cnnc2c1	.	.	0	.	.	.	.	.	.
CC1CC(C)CN(C(C(=O)NC2CCCCC2)c2cc3ccccc3o2)C1 (stereo unspecified)	.	.	-1	.	.	.	.	.	.
O=C(NC1CCCCC1)N1CCCC(c2nc3ccccc3[nH]2)C1 (stereo unspecified)	.	-2	9.2*	7	-6	2	16*	-2	9
CN1CC(=O)N2C(c3cccc([N+](=O)[O-])c3)c3[nH]c4ccccc4c3C[C@H]2C1=O (stereo partly specified)	-6	0	78*	-3	-12	1	105*	-5	91*
COC(=O)[C@@]12C[C@@H](CC(=O)N3CCC(c4ccccc4)CC3)C(=O)N(Cc3ccco3)C1=CCC(C)(C)C2	.	.	0	.	.	.	.	.	.
Cc1ccc(NC(=O)CCNS(=O)(=O)c2ccc(Br)s2)cc1	-4	-2	18*	3	6	0	40*	-1	24*
O=C(NCc1ccc2c(c1)OCO2)c1ccc(COc2cc(Cl)ccc2Cl)o1	.	-1	8.1*	4	-5	-1	15*	-2	10
Cc1cccc(-c2cccc3nccn23)c1	.	.	0	.	.	.	.	.	.
O=c1ccc(-c2nc3ccccc3n2C(CCc2ccccc2)c2nc3ccccc3[nH]2)c[nH]1 (stereo unspecified)	.	.	0	.	.	.	.	.	.
c1ccc(CCCNc2ncnc3nc[nH]c23)cc1	-5	-1	0	11	-10	0	.	.	.
O=C1[C@@H]2Cc3c([nH]c4ccccc34)C(c3ccc([N+](=O)[O-])cc3)N2C(=O)CN1C1CC1 (stereo partly specified)	-2	0	9.4*	0	-2	0	20*	9	8
CN1CC(=O)N2C(c3ccc(Cl)cc3)c3[nH]c4ccccc4c3C[C@H]2C1=O (stereo partly specified)	1	0	7.2*	5	-11	-1	18*	43*	0
CC(C)(C)[C@H]1C=C(C(=O)NCc2nc3ccccc3[nH]2)O[C@@H](OCc2ccc(CO)cc2)C1	0	-1	62*	-2	-7	-2	87*	7	61*
Cc1ccc(NC(=O)CN2CC(C)SC2=NC2CCCCC2)cc1 (stereo unspecified)	5	0	12*!	1	3	-1	25*	4	6
CC(NC(=O)c1ccc(NC(=O)CC2SC(N3CCCC3)=NC2=O)cc1)c1ccc(F)cc1 (stereo unspecified)	-1	-3	0	.	-7	-2	.	.	.
COc1cccc(C2c3[nH]c4ccccc4c3C[C@H]3C(=O)N(c4ccccc4C(=O)N4CCCC4C(=O)O)C(=O)N23)c1 (stereo partly specified)	-3	-1	6.4*	0	-12	-4	16*	-1	4
CCCC(=O)OCC(=O)Nc1ccc2c(c1)OCO2	2	0	-1	1	0	1	.	.	.
O=C(Nc1cccnc1)c1ccc(COc2cc(Cl)ccc2Cl)o1	-4	-2	6.8*	7	0	-1	15*	8	18*
COc1ccc2c(CC(=O)OCC(=O)Nc3ccc(S(N)(=O)=O)cc3)coc2c1	-2	-3	0	-2	-7	-1	.	.	.
Cc1ccc(NC(=O)CN(C)C(=O)COC(=O)c2ccc(Cl)cc2O)cc1	7	-1	6.8*	.	-7	-9	64*	2	39*
Cc1ccc(NC(=O)CN(C)C(=O)CCOc2cccc(C)c2)cc1	-3	0	6.0*	2	-3	0	11*	3	3
SMILES	CAL PDZ FP-1	CAL PDZ FP-2	Tb MetRS inh	DYRK1A inh	PvdQ acylase	CDK5 inh	TbMetRS confirm	Jurkat cytotox	Tb MetRS inh FP
O=C(NC1CCCCC1)N1CCC(c2nc3ccc(Cl)cc3[nH]2)CC1	.	-3	7.8*	-2	2	-1	12*	12	6
COc1ccc(NC(=S)N2CCC(c3nc4ccc(Cl)cc4[nH]3)CC2)c(OC)c1	-6	-2	15*	0	-9	1	36*	1	24*
O=C(NCc1ccccc1)C1=C[C@H](c2ccc3c(c2)OCO3)C[C@H](OCc2ccc(CO)cc2)O1	2	0	0	-4	0	-2	.	.	.
O=C(NCc1nc2ccccc2[nH]1)C1=C[C@H](c2coc3ccccc3c2=O)C[C@H](OCc2ccc(CO)cc2)O1	-3	-3	24*	-1	-11	1	58*	1	32*
CCCN1CCN(C(=O)c2ccc(CS(=O)c3ccc(Br)cc3)o2)CC1 (stereo unspecified)	.	.	0	.	.	.	.	.	.
COc1ccc2[nH]c3c(NCCC4=CCCCC4)ncnc3c2c1	1	0	18*	-4	-9	0	40*	51*	31*
N#CC(CC(=O)OCc1ccccc1)NC(=O)OCc1ccccc1 (stereo unspecified)	.	.	0	.	.	.	.	.	.
CCc1cc(Cn2nc(-c3ccccc3)cc2C(=O)NCc2cccc(C(F)(F)F)c2)on1	-2	0	1	.	1	1	.	.	.
O=C(NCc1nc2ccccc2[nH]1)C1=C[C@H](c2ccccc2)C[C@H](OCc2ccc(CO)cc2)O1	-3	0	31*	6	6	0	75*	1	38*
O=C(NCc1ccccc1)C1=C[C@@H](c2ccccc2)C[C@@H](OCc2ccc(CO)cc2)O1	-1	-2	0	-2	-12	0	.	.	.
